Usually pEC50 stands for −log10 of the EC50, conventionally taken in molar units. What is called clearance is a measure of how efficiently the substance is removed, as volume per time. Low readings indicate inefficient removal, high ones efficient removal. What is called Emax is the maximal effect, on the per cent scale that the assay sets. A word on the half-life: it is the time in which the quantity being followed falls by half. Lower therefore signals fast loss.

pEC50: −log10 of the molar value.

The values that follow come from ChEMBL document CHEMBL1140586, “Design and synthesis of a functionally selective D3 agonist and its in vivo delivery via the intranasal route” (Bioorg Med Chem Lett, 2007).

One data set addresses D(3) dopamine receptor (Homo sapiens, UniProt P35462). The data set can be described thus: Agonist activity at human recombinant dopamine D3 receptor expressed in CHO cells assessed as inhibition of forskolin-stimulated cAMP accumulation. Format: functional, cell-based. On the technique in general: cAMP levels reflect the balance of adenylyl cyclase and phosphodiesterase activity.

In a further data set the target is D(2) dopamine receptor (Homo sapiens, UniProt P14416). The data set is described as follows: Agonist activity at human recombinant dopamine D2 receptor expressed in rat pituitary cells assessed as inhibition of forskolin-stimulated cAMP accumulation. The class given is functional, cell-based, Pituitary gland cell.
The nature of data set [1]: Clearance in human. Particulars: in vivo. Format: ADME, organism-based.
The nature of data set [2]: Stability in human hepatocytes. Format: ADME, cell-based, Liver, Hepatocyte. In outline:
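Rat, dog and human hepatocyte incubations; read-out was the disappearance half-life of parent compound, in minutes.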

The nature of data set [3]: Clearance in rat. Particulars: in vivo. The class given is ADME, organism-based.

Chain of D(3) dopamine receptor (P35462 whole entry): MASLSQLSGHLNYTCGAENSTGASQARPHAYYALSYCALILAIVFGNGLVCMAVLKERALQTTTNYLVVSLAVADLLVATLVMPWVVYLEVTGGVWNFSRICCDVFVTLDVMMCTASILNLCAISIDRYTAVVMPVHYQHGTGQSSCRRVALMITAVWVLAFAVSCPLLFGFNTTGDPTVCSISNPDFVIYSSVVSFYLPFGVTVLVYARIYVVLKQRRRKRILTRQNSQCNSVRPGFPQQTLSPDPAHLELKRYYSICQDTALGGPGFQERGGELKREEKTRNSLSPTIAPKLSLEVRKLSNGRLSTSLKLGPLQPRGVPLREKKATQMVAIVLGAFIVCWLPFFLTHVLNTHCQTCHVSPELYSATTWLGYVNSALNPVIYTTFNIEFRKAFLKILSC
Chain of D(2) dopamine receptor (P14416 whole entry): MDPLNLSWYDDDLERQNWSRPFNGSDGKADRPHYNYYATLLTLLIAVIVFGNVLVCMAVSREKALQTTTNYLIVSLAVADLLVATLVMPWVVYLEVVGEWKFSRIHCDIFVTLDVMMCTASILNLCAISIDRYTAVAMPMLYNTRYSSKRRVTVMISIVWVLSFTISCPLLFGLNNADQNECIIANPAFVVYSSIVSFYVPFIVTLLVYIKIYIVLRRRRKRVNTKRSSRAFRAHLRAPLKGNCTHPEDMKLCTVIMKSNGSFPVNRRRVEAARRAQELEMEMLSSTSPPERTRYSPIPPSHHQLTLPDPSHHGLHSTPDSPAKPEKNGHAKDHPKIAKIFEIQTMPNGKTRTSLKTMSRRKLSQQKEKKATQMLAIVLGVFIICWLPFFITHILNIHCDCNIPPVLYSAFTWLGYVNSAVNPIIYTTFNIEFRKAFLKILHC

As for `CCCN1CCOC(c2ccc(O)c(N)c2)C1` (stereo unspecified), at D(3) dopamine receptor, the negative logarithm of the EC50 (pEC50) was 7.40.
On to `CCCN1CCO[C@@H](c2cc(O)cc(O)c2)C1`, for which the negative-log EC50 (pEC50) on D(3) dopamine receptor and at D(2) dopamine receptor was below 5.00 in each case.
For the compound `COCCN1CCOC(c2cccc(O)c2)C1` (stereo unspecified), the pEC50 was below 5.52 at D(3) dopamine receptor and below 5.00 on D(2) dopamine receptor.
The matching figures for `C=CCN1CCOC(c2cccc(O)c2)C1` (stereo unspecified): 5.88 and below 4.00.
For the compound `CCCN1CCOC(c2cccc(C#N)c2)C1` (stereo unspecified), the negative logarithm of the EC50 (pEC50) at D(3) dopamine receptor was below 6.00.
In the case of `CCCN1CCOC(c2cccc(O)c2C)C1` (stereo unspecified), at D(3) dopamine receptor, the negative-log EC50 (pEC50) was below 6.00.
As for `CCCN1CCO[C@@H](c2cccc(O)c2)C1`, the negative-log EC50 (pEC50) on D(3) dopamine receptor was below 5.30; on D(2) dopamine receptor, below 5.00.
On to `CCCN1CCOC(c2cccc(SC)c2)C1` (stereo unspecified), for which the negative logarithm of the EC50 (pEC50) at D(3) dopamine receptor was below 6.00; at D(2) dopamine receptor it was below 5.00.
With `CCCN1CCOC(c2cccc(OC(F)(F)F)c2)C1` (stereo unspecified), the pEC50 at D(3) dopamine receptor and on D(2) dopamine receptor was below 6.00 throughout.
In the case of `CCCN1CCOC(c2ccc(O)c(C(C)=O)c2)C1` (stereo unspecified), on D(3) dopamine receptor, the negative logarithm of the EC50 (pEC50) was below 6.00.
For the compound `CCCN1CCC[C@@H]2Cc3nc(N)ncc3C[C@H]21` [QUINELORANE], the negative-log EC50 (pEC50) at D(2) dopamine receptor was 8.70.
For `CCCN1CCOC(c2ccc(Cl)c(O)c2)C1` (stereo unspecified), the negative logarithm of the EC50 (pEC50) at D(3) dopamine receptor was below 6.16.
Regarding `CCCN1CCO[C@@H](c2ccc(F)c(O)c2)C1`, the negative logarithm of the EC50 (pEC50) on D(3) dopamine receptor and at D(2) dopamine receptor was below 5.00 each time.
Consider `CCCN1CCOC(c2cccc(-c3nnc[nH]3)c2)C1` (stereo unspecified), for which the negative logarithm of the EC50 (pEC50) on D(3) dopamine receptor is below 6.00.
Consider `CCCN1CCOC(c2cccc(O)c2)C1` (stereo unspecified), for which the pEC50 is 7.57 at D(3) dopamine receptor and below 5.00 at D(2) dopamine receptor.
Turning to `CCCN1CCOC(c2ccc(O)c(C(N)=O)c2)C1` (stereo unspecified), the negative-log EC50 (pEC50) at D(3) dopamine receptor is 6.37.
Same read-out and setting: to `CCCN1CCOC(c2ccc(O)c(CO)c2)C1` (stereo unspecified) belongs below 6.00; to `CCCN1CCOC(c2ccc(O)cc2)C1` (stereo unspecified), below 6.00.
On to `CCCN1CCOC(c2ccccc2)C1` (stereo unspecified), for which the pEC50 is below 6.00 on D(3) dopamine receptor and below 5.00 on D(2) dopamine receptor.
As to `CCCN1CCOC(c2cccc(CO)c2)C1` (stereo unspecified), the negative-log EC50 (pEC50) at D(3) dopamine receptor is below 6.00.
Turning to `CCCN1CCOC(c2cccc(OC)c2)C1` (stereo unspecified), the values for the pEC50 on D(3) dopamine receptor and at D(2) dopamine receptor were below 6.00 and below 5.00, respectively.
The matching figures for `CCN1CCOC(c2cccc(O)c2)C1` (stereo unspecified): 6.26 and below 4.52.
Consider `CNC[C@H](O)c1cccc(O)c1` [PHENYLEPHRINE], for which the clearance in data set [1] was determined as 30 mL/min/kg.
For the compound `CCCN1CCOC(c2cccc(N)c2)C1` (stereo unspecified), the pEC50 on D(3) dopamine receptor and on D(2) dopamine receptor was below 6.00 throughout.
With `CCCN1CCOC(c2cc(O)cc(C(N)=O)c2)C1` (stereo unspecified), at D(3) dopamine receptor, the negative-log EC50 (pEC50) was below 5.00.
As for `CCCN1CCO[C@H](c2ccc(F)c(O)c2)C1`, on D(3) dopamine receptor, the negative-log EC50 (pEC50) is 7.44 and the maximal effect (Emax) is above 90%. In addition, the pEC50 at D(2) dopamine receptor was below 5.00. Moreover, the half-life in data set [2] was 21 min.
Take `CCCN1CCOC(c2cccc(C(=O)OC)c2)C1` (stereo unspecified): the pEC50 on D(3) dopamine receptor was below 6.00.
As for `CC(=O)NCCCCN1CCOC(c2cccc(O)c2)C1` (stereo unspecified), the pEC50 at D(3) dopamine receptor and at D(2) dopamine receptor was below 5.00 in each case.
As to `CCCN1CCOC(c2ccc(F)c(O)c2)C1` (stereo unspecified), the pEC50 on D(3) dopamine receptor was 7.46.
Same read-out and setting: to `CCCN1CCOC(c2ccc(O)c(-n3cnnc3)c2)C1` (stereo unspecified) belongs below 6.00.
In the case of `CCCN1CCOC(c2cccc(Cl)c2)C1` (stereo unspecified), the negative-log EC50 (pEC50) on D(3) dopamine receptor was below 5.55; at D(2) dopamine receptor it was below 5.00.
The matching figures for `CCCN1CCOC(c2cccc(S(C)(=O)=O)c2)C1` (stereo unspecified): below 6.00 and below 5.00.
In the case of `Oc1cccc(C2CNCCO2)c1` (stereo unspecified), the values for the pEC50 at D(3) dopamine receptor and on D(2) dopamine receptor were 6.06 and 5.14, respectively.
Consider `CCCN1CCOC(c2ccc(O)c(NS(C)(=O)=O)c2)C1` (stereo unspecified), for which the pEC50 on D(3) dopamine receptor was below 6.00.
In the case of `CCCN1CCOC(c2ccc(CO)c(O)c2)C1` (stereo unspecified), the negative logarithm of the EC50 (pEC50) at D(3) dopamine receptor is below 5.23.
On to `CCCN1CCOC(c2cccc(C(N)=O)c2)C1` (stereo unspecified), for which the pEC50 on D(3) dopamine receptor is below 6.00.
Still for that read-out and setting: to `CCCN1CCOC(c2cc(O)ccc2Br)C1` (stereo unspecified) belongs below 5.00.
For `CCCN1CCOC(c2cccc(NS(C)(=O)=O)c2)C1` (stereo unspecified), the pEC50 at D(3) dopamine receptor and on D(2) dopamine receptor was below 6.00 in each case.
Regarding `CCCN1CCOC(c2cc(O)cc(C#N)c2)C1` (stereo unspecified), the negative-log EC50 (pEC50) on D(3) dopamine receptor is below 5.00.
`CCCN(CCC)CCc1cccc2c1CC(=O)N2` [ROPINIROLE]: the pEC50 on D(2) dopamine receptor was 7.08.
Take `CCCN1CCOC(c2ccc(O)c(C#N)c2)C1` (stereo unspecified): the pEC50 on D(3) dopamine receptor was below 6.00.
On to `CCCN1CCOC(c2cccc(C(=O)O)c2)C1` (stereo unspecified), for which the values for the negative logarithm of the EC50 (pEC50) on D(3) dopamine receptor and on D(2) dopamine receptor were below 6.00 and below 5.00, respectively.
With `CCCN1CCO[C@H](c2cc(O)cc(O)c2)C1`, on D(3) dopamine receptor, the pEC50 is 7.49 and the maximal response (Emax) was above 90%. Moreover, the pEC50 at D(2) dopamine receptor is below 5.00. For the same compound, in data set [3], the clearance was determined as 188 mL/min/kg.
As to `CCCN1CCOC(c2cccc(-c3ncc[nH]3)c2)C1` (stereo unspecified), the pEC50 at D(3) dopamine receptor is below 6.00; on D(2) dopamine receptor, below 5.00.
For the compound `CCCN1CCOC(c2cc(O)cc(O)c2)C1` (stereo unspecified), the pEC50 on D(3) dopamine receptor is 7.43.
For the compound `CC(C)(C)NCC(O)c1cc(O)cc(O)c1` (stereo unspecified) [TERBUTALINE], the clearance in data set [1] came to 3.1 mL/min/kg.
